Test results taken from ChEMBL document CHEMBL3600321, “Synthesis and antifungal evaluation of head-to-head and head-to-tail bisamidine compounds” (Bioorg Med Chem, 2015).
In brackets after ≈: the same amount, converted by molar mass.

How the values were obtained:
[1] = Metabolic stability in liver microsomes (unknown origin); assay type: ADME
[2] = test system: Nakaseomyces glabratus; assay: Antifungal activity against Candida glabrata ATCC 90030 WTBF-86 by microbroth dilution method; assay type: functional
Procedure, shortened: (§1)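 CLSI microbroth dilution in RPMI 1640 with L-glutamine. MIC values are geometric means of three independent assays.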

[3] = test system: HeLa; assay: Cytotoxicity against human HeLa cells assessed as cell viability after 72 hrs by MTS assay; assay type: cell-based
[4] = test system: Candida parapsilosis; assay: Antifungal activity against Candida parapsilosis ATCC 90018 WTBF-88 by microbroth dilution method; assay type: functional; settings: Lodderomyces parapsilosis; procedure, shortened: as §1
[5] = test system: Cryptococcus neoformans; assay: Antifungal activity against Cryptococcus neoformans Cn18 (Serotype C) WTBF-106 by microbroth dilution method; assay type: functional
Procedure, shortened: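 Microbroth dilution per the CLSI protocol, run in Sabouraud Dextrose Broth in place of RPMI. MIC values are geometric means of three independent assays.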

[6] = test system: Pichia kudriavzevii; assay: Antifungal activity against Candida krusei WTBF-51 by microbroth dilution method; assay type: functional
[7] = test system: Candida albicans; assay: Antifungal activity against Candida albicans WTBF-50 by microbroth dilution method; assay type: functional; procedure, shortened: as §1

Row | SMILES | Stability [1] | MIC [2] | CC50 [3] | MIC [4] | MIC [5] | MIC [6] | MIC [7]
1 | CN(C)CCNC(=N)c1ccc2cc(-c3ccc(-c4cc5ccc(C(=N)NCCN(C)C)cc5[nH]4)cc3)[nH]c2c1.O=C(O)C(F)(F)F | Stable | 0.63 µg/mL | 5.5 µg/mL | 0.5 µg/mL | 1.97 µg/mL | 1 µg/mL | 1 µg/mL
2 | O=C(O)C(F)(F)F.OC1CN=C(c2ccc3cc(-c4ccc(-c5cc6ccc(C7=NCC(O)CN7)cc6[nH]5)cc4)[nH]c3c2)NC1 (stereo not drawn) | Stable | 0.16 µg/mL | > 80 µg/mL | 0.31 µg/mL | 0.06 µg/mL | 12.7 µg/mL | 0.5 µg/mL
3 | Clc1c(-c2ccc(-c3[nH]c4cc(C5=NCCCN5)ccc4c3Cl)cc2)[nH]c2cc(C3=NCCCN3)ccc12.O=C(O)C(F)(F)F | Stable | 0.25 µg/mL | 0.65 µg/mL | 0.25 µg/mL | 0.78 µg/mL | 0.25 µg/mL | 0.4 µg/mL
4 | Cl.N=C(N)c1ccc2cc(-c3ccc(-c4cc5ccc(C(=N)N)cc5[nH]4)cc3)[nH]c2c1 | Stable | 4 µg/mL | 7 µg/mL | 2 µg/mL | 3.13 µg/mL | 2 µg/mL | 16 µg/mL
5 | c1cc2[nH]c(-c3ccc(-c4cc5ccc(C6=NCCCN6)cc5[nH]4)cc3)cc2cc1C1=NCCCN1 | Stable |  | 13.6 µg/mL (≈ 28.8 µM) |  | 3.12 µg/mL (≈ 6.6 µM) | 19.8 µg/mL (≈ 41.9 µM) | 7.87 µg/mL (≈ 16.7 µM)
6 | CC(=O)O.c1cc2cc(-c3ccc4cc(C5=NCCCN5)[nH]c4c3)sc2cc1C1=NCCCN1 | Stable | 5.04 µg/mL | 27.5 µg/mL | 2 µg/mL | 4 µg/mL | 16 µg/mL | 3.17 µg/mL
7 | O=C(O)C(F)(F)F.c1cc2cc(-c3ccc(-c4nc5ccc(C6=NCCCN6)cc5[nH]4)cc3)[nH]c2cc1C1=NCCCN1 | Stable | 0.13 µg/mL | 14.1 µg/mL | 0.16 µg/mL | 0.5 µg/mL | 1 µg/mL | 0.4 µg/mL
8 | CC1(C)CN=C(c2ccc3cc(-c4ccc(-c5cc6ccc(C7=NCC(C)(C)CN7)cc6[nH]5)cc4)[nH]c3c2)NC1.O=C(O)C(F)(F)F | Stable | 2 µg/mL | 8 µg/mL | 8 µg/mL | 3.13 µg/mL | 4 µg/mL | 4 µg/mL
9 | CC1CN=C(c2ccc3cc(-c4ccc(-c5cc6ccc(C7=NCC(C)CN7)cc6[nH]5)cc4)[nH]c3c2)NC1.O=C(O)C(F)(F)F (stereo not drawn) | Stable | 0.13 µg/mL | 5.8 µg/mL | 0.25 µg/mL | 0.25 µg/mL | 0.5 µg/mL | 0.5 µg/mL
10 | Cl.OCC1(CO)CN=C(c2ccc3cc(-c4ccc(-c5cc6ccc(C7=NCC(CO)(CO)CN7)cc6[nH]5)cc4)[nH]c3c2)NC1 | Stable | 1 µg/mL | 32.4 µg/mL | 2 µg/mL | 3.13 µg/mL | 8 µg/mL | 1.26 µg/mL
11 | CC(=O)O.c1cc2cc(-c3ccc4oc(C5=NCCCN5)cc4c3)[nH]c2cc1C1=NCCCN1 | Stable | 1 µg/mL | 50.5 µg/mL | 0.5 µg/mL | 1 µg/mL | 4 µg/mL | 0.4 µg/mL
12 | O=C(O)C(F)(F)F.c1cc2cc(CCc3cc4ccc(C5=NCCCN5)cc4[nH]3)[nH]c2cc1C1=NCCCN1 | Stable | 1 µg/mL | 24.6 µg/mL | 2 µg/mL | 1 µg/mL | 8 µg/mL | 3.17 µg/mL
13 | CC(=O)O.c1cc2cc(-c3ccc(-c4ccc5nc(C6=NCCCN6)cn5c4)cc3)[nH]c2cc1C1=NCCCN1 | Stable | 0.13 µg/mL | 34.6 µg/mL | 0.5 µg/mL | 2 µg/mL | 0.5 µg/mL | 0.5 µg/mL
14 | CC(=O)O.c1cc2cc(-c3cnc(-c4cc5ccc(C6=NCCCN6)cc5o4)cn3)oc2cc1C1=NCCCN1 | Stable | 16 µg/mL | > 80 µg/mL | 2 µg/mL | 3.13 µg/mL | 20.2 µg/mL | 20.2 µg/mL
15 | CC(=O)O.c1cc2nc(-c3ccc(-c4ccc5cc(C6=NCCCN6)oc5c4)cc3)cn2cc1C1=NCCCN1 | Stable | 0.31 µg/mL | 25.5 µg/mL | 2 µg/mL | 2 µg/mL | 8 µg/mL | 2 µg/mL
16 | N=C(NC1CCC(O)CC1)c1ccc2cc(-c3ccc(-c4cc5ccc(C(=N)NC6CCC(O)CC6)cc5[nH]4)cc3)[nH]c2c1.O=C(O)C(F)(F)F (stereo not drawn) | Stable | 4 µg/mL | 29.8 µg/mL | 2 µg/mL | 2.48 µg/mL | 4 µg/mL | 2.52 µg/mL
17 | CC(=O)O.c1cc2cc(-c3ccc(-c4cc5ccc(C6=NCCCN6)cc5o4)cn3)[nH]c2cc1C1=NCCCN1 | Stable | 0.06 µg/mL | 15.6 µg/mL | 0.13 µg/mL | 0.25 µg/mL | 0.5 µg/mL | 0.5 µg/mL

Row | SMILES | Stability [1] | MIC [2] | CC50 [3] | MIC [4] | MIC [5] | MIC [6] | MIC [7]
18 | CC(=O)O.c1cc2cc(-c3ccc4cc(C5=NCCCN5)[nH]c4c3)oc2cc1C1=NCCCN1 | Stable | 2.52 µg/mL | 40.5 µg/mL | 2 µg/mL | 1 µg/mL | 25.4 µg/mL | 4 µg/mL
19 | c1cc2cc(CCCc3cc4ccc(C5=NCCCN5)cc4[nH]3)[nH]c2cc1C1=NCCCN1 | Stable | 12.7 µg/mL (≈ 29 µM) | 80.3 µg/mL (≈ 183 µM) | 32 µg/mL (≈ 73 µM) | 16 µg/mL (≈ 36.5 µM) | 32 µg/mL (≈ 73 µM) | 22.6 µg/mL (≈ 51.6 µM)
20 | O=C(O)C(F)(F)F.c1cc2cc(-c3ccc(-c4cn5cc(C6=NCCCN6)ccc5n4)cc3)[nH]c2cc1C1=NCCCN1 | Stable | 0.25 µg/mL | 19.7 µg/mL | 0.25 µg/mL | 3.13 µg/mL | 4 µg/mL | 0.63 µg/mL
21 | N=C(NCCO)c1ccc2cc(-c3ccc(-c4cc5ccc(C(=N)NCCO)cc5[nH]4)cc3)[nH]c2c1.O=C(O)C(F)(F)F | Stable | 0.13 µg/mL | 14 µg/mL | 0.25 µg/mL | 1.97 µg/mL | 1.59 µg/mL | 0.25 µg/mL
22 | Brc1c(-c2ccc(-c3[nH]c4cc(C5=NCCCN5)ccc4c3Br)cc2)[nH]c2cc(C3=NCCCN3)ccc12.O=C(O)C(F)(F)F | Stable | 0.5 µg/mL | 0.5 µg/mL | 0.5 µg/mL | 0.78 µg/mL | 0.5 µg/mL | 0.63 µg/mL
23 | CC(=O)O.c1cn2cc(-c3ccc(-c4ccc5cc(C6=NCCCN6)oc5c4)cc3)nc2cc1C1=NCCCN1 | Stable | 1.59 µg/mL | 32.5 µg/mL | 2.52 µg/mL | 3.94 µg/mL | 8 µg/mL | 8 µg/mL
24 | CC(=O)N1CCN(c2ccc(OCC3COC(Cn4ccnc4)(c4ccc(Cl)cc4Cl)O3)cc2)CC1 (stereo not drawn) [KETOCONAZOLE] |  | ≥ 32 µg/mL |  | 0.06 µg/mL (≈ 0.113 µM) | 32 µg/mL (≈ 60.2 µM) | 4 µg/mL (≈ 7.53 µM) | 20.2 µg/mL (≈ 38 µM)
25 | O=C(O)C(F)(F)F.c1cc2cc(-c3ccc(-c4cn5ccc(C6=NCCCN6)cc5n4)cc3)[nH]c2cc1C1=NCCCN1 | Stable | 4 µg/mL | 20.9 µg/mL | 0.5 µg/mL | 1 µg/mL | 6.35 µg/mL | 4 µg/mL
26 | COCCNC(=N)c1ccc2cc(-c3ccc(-c4cc5ccc(C(=N)NCCOC)cc5[nH]4)cc3)[nH]c2c1.O=C(O)C(F)(F)F | Stable | 0.5 µg/mL | 3.5 µg/mL | 0.79 µg/mL | 1.1 µg/mL | 1 µg/mL | 0.79 µg/mL
27 | CC(=O)O.c1cc2cc(-c3ccc(-c4ccc5nc(C6=NCCCN6)cn5c4)cc3)oc2cc1C1=NCCCN1 | Stable | 1 µg/mL | 20.7 µg/mL | 0.79 µg/mL | 1 µg/mL | 8 µg/mL | 4 µg/mL
28 | CC(=O)O.c1cn2cc(-c3ccc(-c4ccc5cc(C6=NCCCN6)[nH]c5c4)cc3)nc2cc1C1=NCCCN1 | Stable | 32 µg/mL | 20.7 µg/mL | 8 µg/mL | 1 µg/mL | 16 µg/mL | 16 µg/mL
29 | N=C(NCCN1CCOCC1)c1ccc2cc(-c3ccc(-c4cc5ccc(C(=N)NCCN6CCOCC6)cc5[nH]4)cc3)[nH]c2c1.O=C(O)C(F)(F)F | Stable | 2 µg/mL | 24.9 µg/mL | 2 µg/mL | 2.48 µg/mL | 2 µg/mL | 2.52 µg/mL
30 | Nc1nc(=O)[nH]cc1F [FLUCYTOSINE] |  | 0.31 µg/mL (≈ 2.4 µM) |  | 1.25 µg/mL (≈ 9.68 µM) | ≥ 20 µg/mL | ≥ 20 µg/mL | 1.25 µg/mL (≈ 9.68 µM)
31 | CC(=O)O.c1cc2cc(-c3ccc4cc(C5=NCCCN5)oc4c3)[nH]c2cc1C1=NCCCN1 | Stable | 0.13 µg/mL | 17.1 µg/mL | 0.5 µg/mL | 0.5 µg/mL | 4 µg/mL | 0.31 µg/mL
32 | FC1CN=C(c2ccc3cc(-c4ccc(-c5cc6ccc(C7=NCC(F)CN7)cc6[nH]5)cc4)[nH]c3c2)NC1.O=C(O)C(F)(F)F (stereo not drawn) | Stable | 0.13 µg/mL | 13.9 µg/mL | 0.25 µg/mL | 0.25 µg/mL | 0.25 µg/mL | 0.5 µg/mL
33 | OC(Cn1cncn1)(Cn1cncn1)c1ccc(F)cc1F [FLUCONAZOLE] |  | ≥ 32 µg/mL |  | 1 µg/mL (≈ 3.27 µM) | 32 µg/mL (≈ 104 µM) | ≥ 32 µg/mL | ≥ 32 µg/mL
